In ChEMBL document CHEMBL3352437, “Novel 3,5-bis(arylidene)-4-oxo-1-piperidinyl dimers: structure-activity relationships and potent antileukemic and antilymphoma cytotoxicity” (Eur J Med Chem, 2014):

Tests used:
[1] = system: CCRF-CEM; test: Antiproliferative activity against human CEM cells after 72 hrs by coulter counting analysis; type: functional, cell-based
Outline: (§1)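 Cells exposed to a range of concentrations in RPMI 1640 at 37°C for 72 h. Surviving cells counted by Coulter counter. IC50 taken from concentration-response curves, mean ± SD of at least three independent experiments.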

[2] = system: MCF7; test: Cytotoxicity against human MCF7 cells assessed as dead cells at 1 uM after 24 hrs; type: functional
Outline: (§2)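 Dienones added as DMSO solutions to cells in RPMI medium and incubated 24 h at 37°C. Cytotoxicity was scored as cell-membrane disruption by propidium iodide staining and expressed as percentage of dead cells, averaged over three independent experiments.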

[3] = system: HS27; test: Cytotoxicity against human HS27 cells assessed as dead cells at 1 uM after 24 hrs; type: cell-based; conditions: hs27, 24 h
Outline: (§3)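 Compounds added from DMSO solutions to cells in medium (RPMI; DMEM for Hs-27 fibroblasts) and incubated 24 h at 37°C. Membrane disruption scored by propidium iodide uptake. Result is percentage of dead cells, average of three independent experiments.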

[4] = system: YT; test: Cytotoxicity against human YT cells assessed as dead cells at 1 uM after 24 hrs; type: functional; outline: as §2
[5] = system: CCRF-CEM; test: Cytotoxicity against human CEM cells assessed as dead cells at 1 uM after 24 hrs; type: functional; outline: as §2
[6] = Cytotoxicity against human 22Rvl cells assessed as dead cells at 1 uM after 24 hrs; type: functional; outline: as §2
[7] = system: LAPC4; test: Cytotoxicity against human LAPC4 cells assessed as dead cells at 1 uM after 24 hrs; type: functional; outline: as §2
[8] = Cytotoxicity against human SupT1 cells assessed as dead cells at 1 uM after 24 hrs; type: functional, SUP-T1; outline: as §2
[9] = system: HeLa; test: Antiproliferative activity against human HeLa cells after 72 hrs by coulter counting analysis; type: functional, cell-based; outline: as §1
[10] = Cytotoxicity against human MCF10A cells assessed as dead cells at 1 uM after 24 hrs; type: cell-based; conditions: mcf-10a; outline: as §3
[11] = system: HCC70; test: Cytotoxicity against human HCC70 cells assessed as dead cells at 1 uM after 24 hrs; type: functional; outline: as §2
[12] = Antiproliferative activity against human Molt4/C8 cells after 72 hrs by coulter counting analysis; type: functional, cell-based; conditions: MOLT-4, 72 h; outline: as §1
[13] = Cytotoxicity against human MOLT3 cells assessed as dead cells at 1 uM after 24 hrs; type: functional, MOLT-3; outline: as §2
[14] = Cytotoxicity against human NALM6 cells assessed as dead cells at 1 uM after 24 hrs; type: functional, NALM-6; outline: as §2
[15] = Cytotoxicity against human MDA231 cells assessed as dead cells at 1 uM after 24 hrs; type: functional, MDA-MB-231; outline: as §2
[16] = system: Raji; test: Cytotoxicity against human Raji cells assessed as dead cells at 1 uM after 24 hrs; type: functional; outline: as §2
[17] = system: L1210; test: Antiproliferative activity against mouse L1210 cells after 72 hrs by coulter counting analysis; type: functional, cell-based; conditions: L1210, 72 h
[18] = system: Jurkat; test: Cytotoxicity against human Jurkat cells assessed as dead cells at 1 uM after 24 hrs; type: functional; outline: as §2
[19] = Cytotoxicity against human HuT-102 cells assessed as dead cells at 1 uM after 24 hrs; type: functional; outline: as §2
[20] = system: Ramos; test: Cytotoxicity against human Ramos cells assessed as dead cells at 1 uM after 24 hrs; type: functional; outline: as §2
[21] = system: DU-145; test: Cytotoxicity against human DU145 cells assessed as dead cells at 1 uM after 24 hrs; type: functional; outline: as §2
[22] = system: BJAB; test: Cytotoxicity against human BJAB cells assessed as dead cells at 1 uM after 24 hrs; type: functional; outline: as §2
[23] = system: EL4; test: Cytotoxicity against mouse EL4 cells assessed as dead cells at 1 uM after 24 hrs; type: functional; outline: as §2
[24] = Cytotoxicity against human NCI60 cells assessed as inhibition of tumor growth after 24 hrs; type: functional, cell-based; conditions: NCI60, 24 h
[25] = system: SR; test: Antileukemic activity against human SR cells assessed as inhibition of tumor growth after 24 hrs; type: functional, cell-based
[26] = Antileukemic activity against human RPMI8226 cells assessed as inhibition of tumor growth after 24 hrs; type: functional, cell-based; conditions: rpmi-8226
[27] = Cytotoxicity against human HCT15 cells assessed as inhibition of tumor growth after 24 hrs; type: functional, cell-based; conditions: HCT-15, 24 h
[28] = system: SW-620; test: Cytotoxicity against human SW620 cells assessed as inhibition of tumor growth after 24 hrs; type: functional, cell-based; conditions: SW-620, 24 h
[29] = system: K562; test: Antileukemic activity against human K562 cells assessed as inhibition of tumor growth after 24 hrs; type: functional, cell-based; conditions: K562, 24 h
[30] = system: KM12; test: Cytotoxicity against human KM12 cells assessed as inhibition of tumor growth after 24 hrs; type: functional, cell-based; conditions: KM12, 24 h
[31] = system: COLO 205; test: Cytotoxicity against human COLO205 cells assessed as inhibition of tumor growth after 24 hrs; type: functional, cell-based; conditions: COLO 205, 24 h
[32] = system: HL-60(TB); test: Antileukemic activity against human HL-60(TB) cells assessed as inhibition of tumor growth after 24 hrs; type: functional, cell-based; conditions: HL-60, 24 h
[33] = system: HCC 2998; test: Cytotoxicity against human HCC2998 cells assessed as inhibition of tumor growth after 24 hrs; type: functional, cell-based; conditions: HCC 2998, 24 h

| SMILES | IC50 [1] | Activity [2] | Activity [3] | Activity [4] | Activity [5] | Activity [6] | Activity [7] | Activity [8] | IC50 [9] | Activity [10] | Activity [11] | IC50 [12] | Activity [13] | Activity [14] | Activity [15] | Activity [16] | IC50 [17] | Activity [18] | Activity [19] | Activity [20] | other results |
| --- | --- | --- | --- | --- | --- | --- | --- | --- | --- | --- | --- | --- | --- | --- | --- | --- | --- | --- | --- | --- | --- |
| Cc1ccc(/C=C2\CN(C(=O)C(=O)N3C/C(=C\c4ccc(C)cc4)C(=O)/C(=C/c4ccc(C)cc4)C3)C/C(=C\c3ccc(C)cc3)C2=O)cc1 | 7.72 µM | 0% | 12% | 20.1% | 68.4% | 16.2% | 2.4% | 18.8% | 3.79 µM | 9.3% | 11.9% | 1.66 µM | 0.8% | 59.5% | 9.3% | 41.5% | 9.09 µM | 80.7% | 13.9% | 84.4% | Activity [21]: 26%; Activity [22]: 41.5%; Activity [23]: 43.5% |
| COc1ccc(/C=C2/CN(C(=O)CC(=O)N3C/C(=C\c4ccc(OC)cc4)C(=O)/C(=C/c4ccc(OC)cc4)C3)C/C(=C\c3ccc(OC)cc3)C2=O)cc1 | 369 µM |  |  |  |  |  |  |  | 219 µM |  |  | 449 µM |  |  |  |  | > 500 µM |  |  |  |  |
| O=C1/C(=C/c2ccccc2)CN(C(=O)C(=O)N2C/C(=C\c3ccccc3)C(=O)/C(=C/c3ccccc3)C2)C/C1=C\c1ccccc1 | 0.75 µM |  |  |  |  |  |  |  | 1 µM |  |  | 0.462 µM |  |  |  |  | 4.46 µM |  |  |  | IC50 [24]: 0.31 µM; IC50 [25]: 0.02 µM; IC50 [26]: 0.03 µM; IC50 [27]: 0.3 µM |
| Cc1ccc(/C=C2/CN(C(=O)CC(=O)N3C/C(=C\c4ccc(C)cc4)C(=O)/C(=C/c4ccc(C)cc4)C3)C/C(=C\c3ccc(C)cc3)C2=O)cc1 | 3.44 µM | 19.1% | 26.5% | 29.1% | 85.7% | 6.3% | 7% | 23.6% | 2.88 µM | 15.4% | 10.1% | 1.89 µM | 21.3% | 67.6% | 8.6% | 46.5% | 5.38 µM | 85.5% | 50.9% | 83% | IC50 [24]: 0.19 µM; IC50 [25]: 0.05 µM; IC50 [26]: 0.03 µM; IC50 [28]: 0.15 µM; IC50 [29]: 0.1 µM; IC50 [30]: 0.17 µM; IC50 [31]: 0.17 µM; IC50 [32]: 0.23 µM; Activity [21]: 21.9%; Activity [22]: 60.2%; IC50 [33]: 0.3 µM; Activity [23]: 66.9%; IC50 [27]: 0.08 µM |
| O=C1/C(=C\c2ccc(F)cc2)CN(C(=O)CC(=O)N2C/C(=C\c3ccc(F)cc3)C(=O)/C(=C/c3ccc(F)cc3)C2)C/C1=C\c1ccc(F)cc1 | 2.75 µM | 0.2% | 0.3% | 19.2% | 92.4% | 18.8% | 11.1% | 24.9% | 5.61 µM | 7% | 3.1% | 1.58 µM | 2.6% | 51.9% | 0.4% | 35.3% | 11 µM | 87.1% | 58.5% | 78.6% | Activity [21]: 38.4%; Activity [22]: 61.2%; Activity [23]: 47.7% |
| O=c1[nH]cc(F)c(=O)[nH]1 [FLUOROURACIL] |  |  |  |  |  |  |  |  |  |  |  |  |  |  |  |  |  |  |  |  | IC50 [24]: 29.5 µM; IC50 [26]: 3.55 µM |
| COc1ccc(/C=C2\CN(C(=O)C(=O)N3C/C(=C\c4ccc(OC)cc4)C(=O)/C(=C/c4ccc(OC)cc4)C3)C/C(=C\c3ccc(OC)cc3)C2=O)cc1 | 95.1 µM | 16.2% | 0.6% | 5.8% | 71.9% | 0% | 1.9% | 15.2% | 59.9 µM | 9.9% | 14.7% | 33.1 µM | 49.6% | 62.6% | 0.6% | 69.1% | 202 µM | 72% | 6.7% | 53.7% | Activity [21]: 11.4%; Activity [22]: 45.8%; Activity [23]: 71.7% |
